Activity calls are given as the source filed them. The rule behind the calls is not given here.
Tests used:
MDA-MB-468 [1] = test: Sensitivity ratio of chlorambucil IC50 to compound IC50 for human MDA-MB-468 cells; type: functional
MDA-MB-435 [2] = test: Sensitivity ratio of chlorambucil IC50 to compound IC50 for wild type human MDA-MB-435 cells; type: functional
MDA-MB-231 [3] = test: Ratio of IC50 for mitochondrial DNA-deficient human MDA-MB-231 rho theta-W02 cells to IC50 for wild type human […]; type: functional
MDA-MB-468 [4] = test: Cytotoxicity against human MDA-MB-468 cells after 72 hrs by MTT assay in presence of NAC; type: functional, cell-based; conditions: MDA-MB-468, 72 h
[5] = Drug uptake in nucleus of human MIAPaCa2 cells at 10 uM after 18 hrs using […] staining by laser-scanning confocal microscopy; type: ADME, cell-based; conditions: mia paca-2, 18 h
In short: (§1)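 Cells on glass coverslips, adhered overnight, exposed 18 h at 10 μM. Fixed in 3.7% formaldehyde 15 min at RT, permeabilized in ice-cold acetone 5 min at −20 °C, blocked in 1% BSA/PBS. Anti-TPP antisera and anti-complex I antibody (1:1000) overnight at 4 °C, then Cy5/Cy3 secondaries (1:200) 2 h. Imaged by scanning confocal microscopy.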

CAMA-1 = test: Sensitivity ratio of chlorambucil IC50 to compound IC50 for human CAMA1 cells; type: functional
MDA-MB-231 [6] = test: Sensitivity ratio of chlorambucil IC50 to compound IC50 for human MDA-MB-231 cells; type: functional
BT-549 [7] = test: Sensitivity ratio of chlorambucil IC50 to compound IC50 for human BT549 cells; type: functional
[8] = Cytotoxicity against human Hs578T cells after 72 hrs by MTT assay; type: functional, cell-based; conditions: Hs-578T
In short: (§2)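 Cells seeded at 4 × 10^3 per well, adhered overnight, then exposed continuously for 72 h. Media refreshed, MTT added to 0.3 mg/mL final, 4 h at 37 °C. Formazan dissolved in DMSO and read at 570 nm. IC50 taken from log concentration vs % nonviable cells; triplicate wells. Rho θ lines grown with 50 μg/mL uridine.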

BT-549 [9] = test: Cytotoxicity against human BT549 cells after 72 hrs by MTT assay; type: functional, cell-based; conditions: BT-549, 72 h; in short: as §2
MDA-MB-231 [10] = test: Cytotoxicity against wild type human MDA-MB-231 cells after 72 hrs by MTT assay; type: functional, cell-based; conditions: MDA-MB-231, 72 h; in short: as §2
[11] = Cytotoxicity against human SKBR3 cells after 72 hrs by MTT assay; type: functional, cell-based; conditions: SK-BR-3, 72 h; in short: as §2
MDA-MB-468 [12] = test: Induction of nuclear DNA damage in human MDA-MB-468 cells assessed as increase in gammaH2A.X expression at 2 uM by Western blotting analysis; type: functional, cell-based; conditions: TDE = time-dependent effect
MDA-MB-435 [13] = test: Cytotoxicity against wild type human MDA-MB-435 cells after 72 hrs by MTT assay; type: functional, cell-based; conditions: MDA-MB-435, 72 h; in short: as §2
MIA PaCa-2 [14] = test: Induction of nuclear DNA damage in human MIAPaCa2 cells assessed as increase in gammaH2A.X expression after 24 hrs by Western blotting analysis in presence of NAC relative to control; type: functional
[15] = Cytotoxicity against human MIAPaCa2 cells after 72 hrs by MTT assay; type: functional, cell-based; conditions: MIA PaCa-2, 72 h; in short: as §2
BXPC-3 = test: Sensitivity ratio of chlorambucil IC50 to compound IC50 for human BxPC3 cells; type: functional
MDA-MB-468 [16] = test: Cytotoxicity against human MDA-MB-468 cells after 72 hrs by MTT assay; type: functional, cell-based; conditions: MDA-MB-468, 72 h; in short: as §2
Hs-578T = test: Sensitivity ratio of chlorambucil IC50 to compound IC50 for human Hs 578T cells; type: functional
[17] = Antitumor activity against human MIAPaCa2 cells xenografted in athymic nude mouse assessed as inhibition of tumor growth at 10 mg/kg, ip administered 5 times a week for 36 days; type: functional; conditions: MIA PaCa-2, ip, 864 h, route intraperitoneal, read-out: TGI
In short: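 Established subcutaneous xenografts (2 × 10^6 cells in 1:1 matrigel–basal DMEM, right rear flank) in 4−6 week old mice; randomized at ~100 mm3, n = 6 per group. Dosed ip 10 mg/kg five times weekly; DMSO stock diluted in saline or sesame oil. Caliper volume V = d2 × D/2. Unpaired Student's t-test vs vehicle at day 36.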

SK-BR-3 = test: Sensitivity ratio of chlorambucil IC50 to compound IC50 for human SKBR3 cells; type: functional
[18] = Cell cycle arrest in human MIAPaCa2 cells assessed as increase of […] cells at 2 uM after 24 to 72 hrs by flow cytometry; type: functional, cell-based; conditions: MIA PaCa-2
In short: (§3)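 Cells in 6-well dishes exposed to 2 or 20 μM for 0−72 h, trypsinized, PBS-washed, fixed and permeabilized in 70% ethanol. Stained with 10 μg/mL propidium iodide plus 100 μg/mL RNase A. DNA content read by flow cytometry with 488 nm excitation and 575/26 nm bandpass.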

MDA-MB-435 [19] = test: Ratio of IC50 for mitochondrial DNA-deficient human MDA-MB-435 rho theta-W02 cells to IC50 for wild type human MDA-MB-435 cells; type: functional
BT-474 [20] = test: Sensitivity ratio of chlorambucil IC50 to compound IC50 for human BT474 cells; type: functional
MDA-MB-435 [21] = test: Cytotoxicity against mitochondrial DNA-deficient human MDA-MB-435 rho theta-W01 cells after 72 hrs by MTT assay; type: functional, cell-based; conditions: MDA-MB-435, 72 h; in short: as §2
MDA-MB-231 [22] = test: Cytotoxicity against mitochondrial DNA-deficient human MDA-MB-231 rho theta-W02 cells after 72 hrs by MTT assay; type: functional, cell-based; conditions: MDA-MB-231, 72 h; in short: as §2
[23] = Cytotoxicity against human CAMA1 cells after 72 hrs by MTT assay; type: functional, cell-based; conditions: CAMA-1, 72 h; in short: as §2
MIA PaCa-2 [24] = test: Induction of nuclear DNA damage in human MIAPaCa2 cells assessed as increase in gammaH2A.X expression after 24 hrs by Western blotting analysis relative to control; type: functional
MIA PaCa-2 [25] = test: Induction of nuclear DNA damage in human MIAPaCa2 cells assessed as increase in gammaH2A.X expression after 5 to 24 hrs by Western blotting analysis; type: functional, cell-based
BT-474 [26] = test: Cytotoxicity against human BT474 cells after 72 hrs by MTT assay; type: functional, cell-based; conditions: BT-474, 72 h
MDA-MB-468 [27] = test: Induction of nuclear DNA damage in human MDA-MB-468 cells assessed as increase in gammaH2A.X expression after 5 to 24 hrs by Western blotting analysis; type: functional, cell-based
MIA PaCa-2 [28] = test: Sensitivity ratio of chlorambucil IC50 to compound IC50 for human MIAPaCa2 cells; type: functional
[29] = Cytotoxicity against human BxPC3 cells after 72 hrs by MTT assay; type: functional, cell-based; conditions: BXPC-3, 72 h; in short: as §2
MDA-MB-435 [30] = test: Cytotoxicity against mitochondrial DNA-deficient human MDA-MB-435 rho theta-W02 cells after 72 hrs by MTT assay; type: functional, cell-based; conditions: MDA-MB-435, 72 h; in short: as §2
[31] = Cell cycle arrest in human MIAPaCa2 cells assessed as accumulation at S phase at 2 uM after 24 hrs by flow cytometry; type: functional, cell-based; conditions: MIA PaCa-2; in short: as §3
[32] = Cell cycle arrest in human MIAPaCa2 cells assessed as accumulation at G2/M phase at 2 uM after 24 to 48 hrs by flow cytometry; type: functional, cell-based; conditions: MIA PaCa-2; in short: as §3
MCF7 [33] = test: Sensitivity ratio of chlorambucil IC50 to compound IC50 for human MCF7 cells; type: functional
MDA-MB-435 [34] = test: Ratio of IC50 for mitochondrial DNA-deficient human MDA-MB-435 rho theta-W01 cells to IC50 for wild type human MDA-MB-435 cells; type: functional
[35] = Drug uptake in cytoplasm of human MIAPaCa2 cells at 10 uM after 18 hrs using […] staining by laser-scanning confocal microscopy; type: ADME, cell-based; conditions: mia paca-2, 18 h; in short: as §1
MIA PaCa-2 [36] = test: Induction of nuclear DNA damage in human MIAPaCa2 cells assessed as increase in gammaH2A.X expression at 2 uM by Western blotting analysis; type: functional, cell-based; conditions: TDE = time-dependent effect
[37] = Drug uptake in mitochondria of human MIAPaCa2 cells at 10 uM after 18 hrs using […] staining by laser-scanning confocal microscopy; type: ADME; conditions: mia paca-2, 18 h; in short: as §1
[38] = Cell cycle arrest in human MIAPaCa2 cells assessed as increase of […] cells at 20 uM after 24 to 72 hrs by flow cytometry; type: functional, cell-based; conditions: MIA PaCa-2; in short: as §3
MCF7 [39] = test: Cytotoxicity against human MCF7 cells after 72 hrs by MTT assay; type: functional, cell-based; conditions: MCF7, 72 h; in short: as §2
MIA PaCa-2 [40] = test: Induction of nuclear DNA damage in human MIAPaCa2 cells assessed as increase in gammaH2A.X expression at 75 uM by Western blotting analysis; type: functional, cell-based; conditions: TDE = time-dependent effect
[41] = Cell cycle arrest in human MIAPaCa2 cells assessed as accumulation at G2/M phase at 20 uM after 24 to 48 hrs by flow cytometry; type: functional, cell-based; conditions: MIA PaCa-2; in short: as §3
MDA-MB-468 [42] = test: Induction of nuclear DNA damage in human MDA-MB-468 cells assessed as increase in gammaH2A.X expression at 20 uM by Western blotting analysis; type: functional, cell-based; conditions: TDE = time-dependent effect

With `O=C(CCCc1ccc(N(CCCl)CCCl)cc1)NCCC[P+](c1ccccc1)(c1ccccc1)c1ccccc1.O=C([O-])C(F)(F)F` the “Ratio IC50” value (MDA-MB-468 [1]) was 25.8, the “Ratio IC50” value (MDA-MB-435 [2]) was 50 and the “Ratio IC50” value (MDA-MB-231 [3]) was over 2.1. The IC50 (MDA-MB-468 [4]) was 0.6 µM, the Drug uptake [5] was “Not Active” and the “Ratio IC50” value (CAMA-1) was 79.9. For the same molecule, the “Ratio IC50” value (MDA-MB-231 [6]) was 54.8, the “Ratio IC50” value (BT-549 [7]) was 27.4 and the IC50 [8] was 11.4 µM. It also gave an IC50 (BT-549 [9]) of 7.3 µM, an IC50 (MDA-MB-231 [10]) of 9.5 µM and an IC50 [11] of 5.7 µM. The Activity (MDA-MB-468 [12]) was “tde”, the IC50 (MDA-MB-435 [13]) was 3 µM and the “fold change (FC)” value (MIA PaCa-2 [14]) was 1.2. The IC50 [15] was 1.6 µM, the “Ratio IC50” value (BXPC-3) was over 40 and the IC50 (MDA-MB-468 [16]) was 1.7 µM. For the same molecule, the “Ratio IC50” value (Hs-578T) was 14.3, the inhibition in vivo at 10 mg/kg [17] was 45% and the “Ratio IC50” value (SK-BR-3) was 43.4. For the same molecule, the Activity [18] was “Active”, the “Ratio IC50” value (MDA-MB-435 [19]) was 11.7 and the “Ratio IC50” value (BT-474 [20]) was 36.5. For the same molecule, the IC50 (MDA-MB-435 [21]) was 15 µM, the IC50 (MDA-MB-231 [22]) was over 20 µM and the IC50 [23] was 2.4 µM. The “fold change (FC)” value (MIA PaCa-2 [24]) was 2.9, the Activity (MIA PaCa-2 [25]) was “Dose-dependent effect” and the IC50 (BT-474 [26]) was 6.5 µM. The Activity (MDA-MB-468 [27]) was “Dose-dependent effect”, the “Ratio IC50” value (MIA PaCa-2 [28]) was over 40 and the IC50 [29] was 2.5 µM. The IC50 (MDA-MB-435 [30]) was 35 µM, the Activity [31] was “Active” and the Activity [32] was “Active”. For the same molecule, the “Ratio IC50” value (MCF7 [33]) was 7.7, the “Ratio IC50” value (MDA-MB-435 [34]) was 5 and the Drug uptake [35] was “Active”. The Activity (MIA PaCa-2 [36]) was “tde” and the Drug uptake [37] was “Active”.
In the case of `O=C(O)CCCc1ccc(N(CCCl)CCCl)cc1` [CHLORAMBUCIL], the Activity [38] is reported as “Active”, the IC50 (MDA-MB-468 [4]) is reported as 67.5 µM and the IC50 [8] is reported as 162 µM. The IC50 (BT-549 [9]) was over 200 µM, the IC50 (MDA-MB-231 [10]) was over 200 µM and the IC50 (MCF7 [39]) was 73.3 µM. The IC50 [11] was 248 µM, the IC50 (MDA-MB-435 [13]) was 150 µM and the “fold change (FC)” value (MIA PaCa-2 [14]) was 2.6. The IC50 [15] was 78.3 µM, the IC50 (MDA-MB-468 [16]) was 43.8 µM and the inhibition in vivo at 10 mg/kg [17] was 61.5%. For the same molecule, the IC50 (MDA-MB-435 [21]) was over 200 µM, the IC50 (MDA-MB-231 [22]) was over 200 µM and the IC50 [23] was 192 µM. The “fold change (FC)” value (MIA PaCa-2 [24]) was 2.5, the IC50 (BT-474 [26]) was 238 µM and the Activity (MIA PaCa-2 [40]) was “tde”. For the same molecule, the Activity [41] was “Active”, the IC50 [29] was over 100 µM and the IC50 (MDA-MB-435 [30]) was over 200 µM. The Activity (MDA-MB-468 [42]) was “tde”.
